Measured values as given in ChEMBL document CHEMBL1671735, “Genetic factors associated with elevated carbapenem resistance in KPC-producing Klebsiella pneumoniae” (2010).
≈ marks a conversion by molar mass, not a printed value.

Legend:
Format in all cases: functional
Klebsiella pneumoniae [1] = assay: Antimicrobial activity against OmpK35-deficient Carbapenem-resistant Klebsiella pneumoniae isolate AIS081042 expressing KPC beta lactamase by broth microdilution method
Klebsiella pneumoniae [2] = assay: Antimicrobial activity against OmpK35-deficient Carbapenem-resistant Klebsiella pneumoniae isolate AIS080571 expressing KPC beta lactamase by broth microdilution method
Klebsiella pneumoniae [3] = assay: Antimicrobial activity against OmpK35-deficient Carbapenem-resistant Klebsiella pneumoniae isolate ART2008137 expressing KPC beta lactamase by broth microdilution method
Method in brief: (§1)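 The clinical K. pneumoniae isolates had been referred to CDC for susceptibility testing. bla_KPC was confirmed by PCR and subtyped by bidirectional sequencing of a 1,011-bp amplicon. Isolates were typed by PFGE of XbaI-digested DNA.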

Klebsiella pneumoniae [4] = assay: Antimicrobial activity against OmpK35-deficient Carbapenem-resistant Klebsiella pneumoniae isolate AIS070446 expressing KPC beta lactamase by broth microdilution method; method in brief: as §1
Klebsiella pneumoniae [5] = assay: Antimicrobial activity against OmpK35,OmpK36-deficient Carbapenem-resistant Klebsiella pneumoniae isolate ART2008141 expressing KPC beta lactamase by broth microdilution method
Klebsiella pneumoniae [6] = assay: Antimicrobial activity against OmpK35-deficient Carbapenem-resistant Klebsiella pneumoniae isolate ART2008026 expressing KPC beta lactamase by broth microdilution method
Klebsiella pneumoniae [7] = assay: Antimicrobial activity against OmpK35-deficient Carbapenem-resistant Klebsiella pneumoniae isolate ART2008142 expressing KPC beta lactamase by broth microdilution method
Klebsiella pneumoniae [8] = assay: Antimicrobial activity against Carbapenem-resistant Klebsiella pneumoniae isolate AIS081058 expressing KPC beta lactamase by broth microdilution method
Klebsiella pneumoniae [9] = assay: Antimicrobial activity against OmpK35,OmpK36-deficient Carbapenem-resistant Klebsiella pneumoniae isolate ART2008027 expressing KPC beta lactamase by broth microdilution method
Klebsiella pneumoniae [10] = assay: Antimicrobial activity against OmpK35-deficient Carbapenem-resistant Klebsiella pneumoniae isolate AIS080792 expressing KPC beta lactamase by broth microdilution method
Klebsiella pneumoniae [11] = assay: Antimicrobial activity against OmpK35,OmpK36-deficient Carbapenem-resistant Klebsiella pneumoniae isolate ART2008135 expressing KPC beta lactamase by broth microdilution method
Klebsiella pneumoniae [12] = assay: Antimicrobial activity against OmpK35-deficient Carbapenem-resistant Klebsiella pneumoniae isolate ART2008136 expressing KPC beta lactamase by broth microdilution method; method in brief: as §1
Klebsiella pneumoniae [13] = assay: Antimicrobial activity against OmpK35-deficient Carbapenem-resistant Klebsiella pneumoniae isolate ART2008140 expressing KPC beta lactamase by broth microdilution method
Klebsiella pneumoniae [14] = assay: Antimicrobial activity against OmpK35-deficient Carbapenem-resistant Klebsiella pneumoniae isolate AIS070654 expressing KPC beta lactamase by broth microdilution method
Klebsiella pneumoniae [15] = assay: Antimicrobial activity against Carbapenem-resistant Klebsiella pneumoniae isolate ART2008024 expressing KPC beta lactamase by broth microdilution method
Klebsiella pneumoniae [16] = assay: Antimicrobial activity against Carbapenem-resistant Klebsiella pneumoniae isolate HIP10924 expressing KPC beta lactamase by broth microdilution method
Klebsiella pneumoniae [17] = assay: Antimicrobial activity against OmpK35-deficient Carbapenem-resistant Klebsiella pneumoniae isolate HIP14474 expressing KPC beta lactamase by broth microdilution method
Klebsiella pneumoniae [18] = assay: Antimicrobial activity against OmpK35-deficient Carbapenem-resistant Klebsiella pneumoniae isolate AIS081072 expressing KPC beta lactamase by broth microdilution method
Klebsiella pneumoniae [19] = assay: Antimicrobial activity against Carbapenem-resistant Klebsiella pneumoniae isolate ART2008028 expressing KPC beta lactamase by broth microdilution method
Klebsiella pneumoniae [20] = assay: Antimicrobial activity against OmpK35-deficient Carbapenem-resistant Klebsiella pneumoniae isolate ART2008138 expressing KPC beta lactamase by broth microdilution method
Klebsiella pneumoniae [21] = assay: Antimicrobial activity against OmpK35-deficient Carbapenem-resistant Klebsiella pneumoniae isolate ART2008226 expressing KPC beta lactamase by broth microdilution method
Klebsiella pneumoniae [22] = assay: Antimicrobial activity against OmpK35-deficient Carbapenem-resistant Klebsiella pneumoniae isolate AIS080949 expressing KPC beta lactamase by broth microdilution method
Klebsiella pneumoniae [23] = assay: Antimicrobial activity against OmpK35-deficient Carbapenem-resistant Klebsiella pneumoniae isolate ART2008143 expressing KPC beta lactamase by broth microdilution method
Klebsiella pneumoniae [24] = assay: Antimicrobial activity against OmpK35-deficient Carbapenem-resistant Klebsiella pneumoniae isolate ART2008022 expressing KPC beta lactamase by broth microdilution method
Klebsiella pneumoniae [25] = assay: Antimicrobial activity against Carbapenem-resistant Klebsiella pneumoniae isolate AIS080884 expressing KPC beta lactamase by broth microdilution method
Klebsiella pneumoniae [26] = assay: Antimicrobial activity against OmpK35-deficient Carbapenem-resistant Klebsiella pneumoniae isolate ART2008139 expressing KPC beta lactamase by broth microdilution method
Klebsiella pneumoniae [27] = assay: Antimicrobial activity against OmpK35-deficient Carbapenem-resistant Klebsiella pneumoniae isolate HIP14358 expressing KPC beta lactamase by broth microdilution method

Row | SMILES | MIC (Klebsiella pneumoniae [1]) | MIC (Klebsiella pneumoniae [2]) | MIC (Klebsiella pneumoniae [3]) | MIC (Klebsiella pneumoniae [4]) | MIC (Klebsiella pneumoniae [5]) | MIC (Klebsiella pneumoniae [6]) | MIC (Klebsiella pneumoniae [7]) | MIC (Klebsiella pneumoniae [8]) | MIC (Klebsiella pneumoniae [9]) | MIC (Klebsiella pneumoniae [10]) | MIC (Klebsiella pneumoniae [11]) | MIC (Klebsiella pneumoniae [12]) | MIC (Klebsiella pneumoniae [13]) | MIC (Klebsiella pneumoniae [14]) | MIC (Klebsiella pneumoniae [15]) | MIC (Klebsiella pneumoniae [16]) | MIC (Klebsiella pneumoniae [17]) | MIC (Klebsiella pneumoniae [18]) | MIC (Klebsiella pneumoniae [19]) | MIC (Klebsiella pneumoniae [20]) | other results
1 | C[C@@H](O)[C@H]1C(=O)N2C(C(=O)O)=C(S[C@@H]3CN[C@H](C(=O)N(C)C)C3)[C@H](C)[C@H]12 [MEROPENEM] | 128 mg/L (≈ 334 µM) | 128 mg/L (≈ 334 µM) | 8 mg/L (≈ 20.9 µM) | 4 mg/L (≈ 10.4 µM) | 256 mg/L (≈ 668 µM) | 64 mg/L (≈ 167 µM) | 4 mg/L (≈ 10.4 µM) | 4 mg/L (≈ 10.4 µM) | 512 mg/L (≈ 1340 µM) | 32 mg/L (≈ 83.4 µM) | 256 mg/L (≈ 668 µM) | 8 mg/L (≈ 20.9 µM) | 2 mg/L (≈ 5.22 µM) | 1 mg/L (≈ 2.61 µM) | 64 mg/L (≈ 167 µM) | 4 mg/L (≈ 10.4 µM) | 8 mg/L (≈ 20.9 µM) | 2 mg/L (≈ 5.22 µM) | 8 mg/L (≈ 20.9 µM) | 32 mg/L (≈ 83.4 µM) | MIC (Klebsiella pneumoniae [21]): < 0.25 mg/L
2 | C[C@@H](O)[C@H]1C(=O)N2C(C(=O)O)=C(S[C@@H]3CN[C@H](C(=O)Nc4cccc(C(=O)O)c4)C3)[C@H](C)[C@H]12 | 256 mg/L (≈ 538 µM) | 256 mg/L (≈ 538 µM) | 16 mg/L (≈ 33.6 µM) | 4 mg/L (≈ 8.41 µM) | 256 mg/L (≈ 538 µM) | 256 mg/L (≈ 538 µM) | 8 mg/L (≈ 16.8 µM) | 2 mg/L (≈ 4.21 µM) | 1020 mg/L (≈ 2150 µM) | 64 mg/L (≈ 135 µM) | 1020 mg/L (≈ 2150 µM) | 16 mg/L (≈ 33.6 µM) | 8 mg/L (≈ 16.8 µM) | 2 mg/L (≈ 4.21 µM) | 128 mg/L (≈ 269 µM) | 4 mg/L (≈ 8.41 µM) | 16 mg/L (≈ 33.6 µM) | 8 mg/L (≈ 16.8 µM) | 8 mg/L (≈ 16.8 µM) | 128 mg/L (≈ 269 µM) | MIC (Klebsiella pneumoniae [22]): 64 mg/L (≈ 135 µM); MIC (Klebsiella pneumoniae [23]): 64 mg/L (≈ 135 µM); MIC (Klebsiella pneumoniae [24]): 32 mg/L (≈ 67.3 µM); MIC (Klebsiella pneumoniae [25]): 8 mg/L (≈ 16.8 µM); MIC (Klebsiella pneumoniae [26]): 16 mg/L (≈ 33.6 µM); MIC (Klebsiella pneumoniae [21]): < 0.5 mg/L; MIC (Klebsiella pneumoniae [27]): 64 mg/L (≈ 135 µM)
3 | C[C@@H](O)[C@H]1C(=O)N2C(C(=O)O)=C(SCCNC=N)C[C@H]12 [IMIPENEM ANHYDROUS] | 64 mg/L (≈ 214 µM) | 128 mg/L (≈ 428 µM) | 4 mg/L (≈ 13.4 µM) | 4 mg/L (≈ 13.4 µM) | 256 mg/L (≈ 855 µM) | 64 mg/L (≈ 214 µM) | < 1 mg/L | 1 mg/L (≈ 3.34 µM) | 512 mg/L (≈ 1710 µM) | 32 mg/L (≈ 107 µM) | 512 mg/L (≈ 1710 µM) | 8 mg/L (≈ 26.7 µM) | 4 mg/L (≈ 13.4 µM) | 4 mg/L (≈ 13.4 µM) | 32 mg/L (≈ 107 µM) | 4 mg/L (≈ 13.4 µM) | 8 mg/L (≈ 26.7 µM) | 2 mg/L (≈ 6.68 µM) | 4 mg/L (≈ 13.4 µM) | 32 mg/L (≈ 107 µM) | MIC (Klebsiella pneumoniae [22]): 32 mg/L (≈ 107 µM); MIC (Klebsiella pneumoniae [23]): 8 mg/L (≈ 26.7 µM); MIC (Klebsiella pneumoniae [24]): 8 mg/L (≈ 26.7 µM); MIC (Klebsiella pneumoniae [25]): 2 mg/L (≈ 6.68 µM); MIC (Klebsiella pneumoniae [26]): 32 mg/L (≈ 107 µM); MIC (Klebsiella pneumoniae [21]): < 1 mg/L; MIC (Klebsiella pneumoniae [27]): 32 mg/L (≈ 107 µM)
